Results from different studies.
Protocols differ between the studies behind these lines.
Organism: Trypanosoma brucei
Effect on: parasite growth

Compound | assay | system | conditions | measurement | result
Cc1c2ccc(N(C)c3ccnc(Nc4cccc(S(N)(=O)=O)c4)n3)cc2nn1C | – | – | – | EC50 | 5010 nM
Clc1ccc2c(c1)N(CCCN1CCN(CCCc3ccccc3)CC1)c1ccccc1S2 | – | – | – | EC50 | 775 nM
Cc1ccc2nc(-c3ccc(F)c(F)c3)c(CN3CCC(Cc4ccccc4)CC3)n2c1 | – | – | 48 h | EC50 | 16600 nM
COC(=O)C1CCN(C(=O)c2ccc(SCc3cnc4nc(N)nc(N)c4n3)nc2)CC1 | resazurin | – | 10 µM, 72 h | inhibition | 16%
N=C(N)c1ccc(OCCCCCOc2ccc(C(=N)N)cc2)cc1 | – | – | – | EC50 | 5.4 nM
Nc1nc(N)c2nc(C(=O)NCc3ccccc3)cnc2n1 | resazurin | – | 10 µM, 72 h | inhibition | 19%
COc1ccc(-c2oc3ncnc(N)c3c2-c2ccc(NC(=O)Nc3cc(C(F)(F)F)ccc3F)cc2)cc1 | – | – | – | EC50 | 1580 nM
CCOC(=O)C1CCCN1C(=O)c1ccc(NCc2cnc3nc(N)nc(N)c3n2)cc1 (stereo not shown) | resazurin | – | 10 µM, 72 h | inhibition | 30%
COc1cc(N2CCN(C(C)C)CC2)ccc1Nc1nc(Nc2ccc(F)cc2C(N)=O)c2cc[nH]c2n1 | – | – | – | EC50 | 200 nM
Cc1ccc(C(=O)Nc2ccc(S(=O)(=O)O)c3cc(S(=O)(=O)O)cc(S(=O)(=O)O)c23)cc1NC(=O)c1cccc(NC(=O)Nc2cccc(C(=O)Nc3cc(C(=O)Nc4ccc(S(=O)(=O)O)c5cc(S(=O)(=O)O)cc(S(=O)(=O)O)c45)ccc3C)c2)c1 | resazurin | RHODESIENSE STIB900 | – | IC50 | 35 nM
COc1cc2c(cc1Nc1nc(N3CCc4ccccc43)c3cc[nH]c3n1)N(C(=O)CN(C)C)CC2 | – | – | – | EC50 | 100 nM
Nc1nc(N)c2nc(CNc3ccc(C(=O)N4CCC(C(=O)O)CC4)cc3)cnc2n1 | resazurin | – | 10 µM, 72 h | inhibition | 8%
O=C(Cn1ccnc1[N+](=O)[O-])NCc1ccccc1 | – | – | – | IC50 | 96000 nM
Cc1ccc(C(=O)Nc2ccc(S(=O)(=O)O)c3cc(S(=O)(=O)O)cc(S(=O)(=O)O)c23)cc1NC(=O)c1cccc(NC(=O)Nc2cccc(C(=O)Nc3cc(C(=O)Nc4ccc(S(=O)(=O)O)c5cc(S(=O)(=O)O)cc(S(=O)(=O)O)c45)ccc3C)c2)c1 | resazurin | RHODESIENSE | – | IC50 | 50 nM
[O-][S+]1CCN(Cc2ccc(-c3ccc4ncnc(Nc5ccc(OCc6ccccc6)c(Cl)c5)c4c3)o2)CC1 | – | – | – | EC50 | 631 nM
Nc1nc(N)c2nc(CNc3ccc(C(=O)c4ccccc4)cc3)cnc2n1 | resazurin | – | 10 µM, 72 h | inhibition | 76%

Compound | assay | system | conditions | measurement | result
NC(=O)CN1C(=O)CNC2(C1=O)C1CC3CC(C1)CC2C3 (stereo not shown) | – | – | pH 7.4, blood stage | IC50 | 200000 nM
Cc1nn(C)c2cc(N(C)c3ccnc(Nc4cccc(S(N)(=O)=O)c4)n3)ccc12 | – | – | – | EC50 | 316 nM
Cc1cc(NC(=O)Nc2ccc3c(c2)OC(F)(F)O3)cc(C(F)(F)F)n1 | – | RHODESIENSE STIB900 | – | IC50 | 5100 nM
Cc1ccc2nc(-c3ccc(Cl)cc3)cn2c1 | – | – | 48 h | EC90 | > 20000 nM
Nc1nccc(C#Cc2cncnc2Nc2ccc(OCc3cccc(F)c3)c(Cl)c2)n1 | – | – | – | EC50 | 3160 nM
Nc1nc(N)c2nc(CNc3cccc4ccccc34)cnc2n1 | resazurin | – | 10 µM, 72 h | inhibition | 31%
NNC(=O)CN1C(=O)CNC2(C1=O)C1CC3CC(C1)CC2C3 (stereo not shown) | – | – | pH 7.4, blood stage | IC50 | 118000 nM
C#CCN(Cc1cnc2nc(N)nc(N)c2n1)c1ccc(C(=O)N2CCC(C(=O)OC)CC2)cc1 | resazurin | – | 10 µM, 72 h | inhibition | 23%
COc1ccc(C(=O)Nc2ccc(NC(=N)N)c(OCc3cc(OC)ccc3OC)c2)cc1 | – | – | – | IC50 | 800 nM
CS(=O)(=O)CCNCc1ccc(-c2ccc3ncnc(Nc4ccc(OCc5cccc(F)c5)c(C(F)(F)F)c4)c3c2)o1 | – | – | – | EC50 | 2000 nM
Cc1ccc2nc(-c3ccc(F)c(F)c3)c(CN3CCN(C4CCCCC4)CC3)n2c1 | – | – | 48 h | EC90 | > 20000 nM
CN(C)CCCN1c2ccccc2Sc2ccc(Cl)cc21 | – | – | blood stage | EC50 | 4210 nM
N=C(N)c1ccc(OCCCCCOc2ccc(C(=N)N)cc2)cc1 | – | – | – | EC90 | 6.2 nM
COC(=O)C1CCN(C(=O)Cc2ccc(NCc3cnc4nc(N)nc(N)c4n3)cc2)CC1 | resazurin | – | 10 µM, 72 h | inhibition | 23%
ClCCOC(c1ccccc1)c1ccccc1 | – | – | – | EC50 | 32100 nM
